Screens as filed in PubChem BioAssay.
DDE Tn7 FP inh: inhibitors of Tn7 peptide binding to fibrin DD(E), primary screen, biochemical, fluorescence polarization, human fibrin, Tn7 probe; inhibition, % at 8.3 µM; AID 720508, 2013; Fibrinogen beta chain (Homo sapiens), P02675; FP displacement of FITC-Tn7 peptide from fibrin DD(E); 0% = median of compound wells per plate; hit rate 0.13% among 370,000;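 active means inhibition above the mean of compounds falling within the control limits plus 3 SD of them, cut at about 14% in these data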;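 further: 0% = plate median of compound wells and 100% = 10 µM Aha-Tn7 peptide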
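Assay system: Human clot-derived fibrin DD(E) complex | Buffer or medium: Tris/NaCl/CaCl2 buffer, pH 7.8 | Repeats: One replicate per compound | Benchmarks: Aha-Tn7 high control | Measure: % inhibition scaled between sample-field median and high-control FP | Schedule: 10 min plus 3 h, room temperature | Signal: Fluorescence polarization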
ARFGAP1 inh: inhibitors of rat ARFGAP1 GAP activity, primary screen, biochemical, fluorescence polarization, GDP tracer. inhibition, % at 16.5 µM. hit rate 0.26% among 360,000. ADP-ribosylation factor GTPase-activating protein 1 (Rattus norvegicus), Q62848. Arfgap1-stimulated ARF1 GTP hydrolysis, GDP FP detection. AID 651572, 2012;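 active means inhibition above a per-plate limit, mean inhibition of low control wells plus 3 SD, cut at about 25% in these data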;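 further: 0% = DMSO wells with enzyme and 100% = wells lacking Arfgap1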
Target sequence (Q62848 1-136 limits assumed): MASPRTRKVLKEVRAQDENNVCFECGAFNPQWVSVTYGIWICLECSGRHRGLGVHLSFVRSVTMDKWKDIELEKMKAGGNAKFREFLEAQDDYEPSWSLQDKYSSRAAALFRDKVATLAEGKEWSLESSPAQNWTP
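Material: rat Arfgap1 catalytic domain, aa 1-136; also added: human ARF1(Δ1-17)-GTP substrate; compound dosing: one concentration, 16.5 µM, DMSO 1.26%; incubation: GTP hydrolysis reaction 2 h at 25 °C; measured by: Tracer-displacement fluorescence polarization with EDTA stop, 620/688 nm; evaluation: % inhibition from polarization; repeats: one replicate per compound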
ASAP1 inh: inhibitors of human ASAP1 ArfGAP activity, primary screen, biochemical, fluorescence polarization; inhibition, % at 16.5 µM; ASAP1-stimulated ARF1 GTP hydrolysis, GDP FP detection; hit rate 0.19% among 360,000; Arf-GAP with SH3 domain, ANK repeat and PH domain-containing protein 1 (Homo sapiens), …; in the data active means inhibition above about 25%;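 further: 0% = vehicle with enzyme and substrate and 100% = no enzyme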
DDE Tn6 FP inh: inhibitors of Tn6 peptide binding to fibrin DD(E), primary screen, biochemical, fluorescence polarization, human fibrin, Tn6 probe; Fibrin DD(E) TRITC-Tn6 fluorescence polarization displacement; inhibition, % at 8.3 µM; hit rate 0.21% among 370,000; AID 720509, 2013;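 active means inhibition above a per-campaign cutoff: mean of compounds within control limits plus 3 SD, cut at about 15% in these data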;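 further: 0% = median of all compound wells on the plate and 100% = blocking peptide control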
ARFGAP1 inh conf: ARFGAP1 inhibitor hit confirmation, biochemical, fluorescence polarization, triplicate | shares compounds with ARFGAP1 inh | hit rate 30% among 890 | AID 651608, 2012 | ARFGAP1-stimulated ARF1 GTP hydrolysis, GDP tracer FP | inhibition, % at 16.5 µM;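 active means average inhibition over triplicates above the hit cutoff set in the earlier primary screen, cut at about 25% in these data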;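 further: 0% = Arfgap1 plus ARF1-GTP with DMSO and 100% = wells lacking Arfgap1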
Target sequence (Q62848 whole entry, looked up): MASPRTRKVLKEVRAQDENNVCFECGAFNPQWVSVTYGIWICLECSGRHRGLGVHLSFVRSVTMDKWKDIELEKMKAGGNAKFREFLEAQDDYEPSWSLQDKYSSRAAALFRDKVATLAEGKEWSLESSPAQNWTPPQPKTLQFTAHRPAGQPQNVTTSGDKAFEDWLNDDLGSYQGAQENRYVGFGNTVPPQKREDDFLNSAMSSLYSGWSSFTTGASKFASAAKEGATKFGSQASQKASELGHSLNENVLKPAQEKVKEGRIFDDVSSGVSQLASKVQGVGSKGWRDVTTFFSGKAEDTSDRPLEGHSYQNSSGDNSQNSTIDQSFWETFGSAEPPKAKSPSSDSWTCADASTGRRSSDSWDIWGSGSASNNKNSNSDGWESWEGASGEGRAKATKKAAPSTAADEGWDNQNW
* = called active by the depositor; x = no result given. Only some compounds are listed: those with a hit (about 0.74% of all), similar ones and a draw of the others.

SMILES	DDE Tn7 FP inh	ARFGAP1 inh	ASAP1 inh	DDE Tn6 FP inh	ARFGAP1 inh conf
CS(=O)(=O)N1CCN(C(=O)COc2ccccc2)CC1	1	25*	-1	0	-1
Cc1cccc(NC(=O)C2C(c3ccccc3)C2(Cl)Cl)c1 (centres undefined)	2	28*	-1	-3	9
COc1ccc(NC(=S)Nc2ccc3nc(C)c(C)nc3c2)cc1	-3	20	6	-5	x
Cc1sc2nc(SCC(=O)N3CC(C)OC(C)C3)n(C)c(=O)c2c1C (centres undefined)	-6	26*	-2	-2	-2
CCn1cc(CCC(=O)Nc2ccc(Oc3cccnc3)cc2)c2ccccc21	9	-9	-1	-4	x
COc1ccc(NC(=O)CN(C)C(=O)c2cn(-c3ccccc3)nc2-c2ccc(Cl)cc2)cc1	7	27*	1	0	9
COc1ccc(CCNC(=S)N2CCN(S(=O)(=O)c3ccc(C)cc3)CC2)cc1	-2	27*	5	1	4
O=Nc1c(-c2cccc([N+](=O)[O-])c2)nc2ncccn12	1	26*	-13	0	-10
CN1C(=O)[C@@]2(O[C@H]3c4ccccc4C=CN3C3=C2C(=O)CCC3)c2ccccc21	2	1	-7	6	x
O=C(Nc1ccc2oc(=O)ccc2c1)c1ccc(-c2cccc([N+](=O)[O-])c2)o1	-6	71*	63*	-2	107*
Cc1c(C#N)c2ccccc2n1CC(=O)NCCc1c[nH]c2ccccc12	-9	-1	4	6	x
COC(=O)[C@]12C[C@H](CC(=O)N3CCCCC3)C(=O)N(Cc3ccc4c(c3)OCO4)C1=C[C@H](COCc1ccccc1)O[C@@H]2C	2	4	0	11	x
COC(=O)c1ccc(Nc2nc(-c3ccncc3)nc3ccccc23)cc1	0	34*	17	9	34*
COc1ccc(Cl)cc1-c1cc(C(=O)Nc2ccccc2)[nH]n1	0	16	-9	-4	x
O=C(Nc1ccccc1)C1CC(=O)N(Cc2ccccc2)C1 (centres undefined)	1	5	-9	0	x
COc1ccc2[nH]c(C(=O)N/N=C/c3ccccc3OC)cc2c1	-1	12	14	-14	x
COC(=O)c1cc2occc2n1Cc1ccc(Cl)cc1	0	-2	-8	3	x
CC(C)[C@H](NC(=O)c1ccc(Cl)cc1Cl)C(=O)N1CCC[C@H]1C(=O)NCCc1ccccc1Cl	-1	13	-5	9	x
CNC(=O)c1c(NC(=O)c2ccc(S(=O)(=O)N3CC(C)OC(C)C3)cc2)sc2c1CCN(C(C)C)C2 (centres undefined)	8	26*	1	1	3
COc1ccc(C(=O)OCCN2CCN(C3CN(Cc4cn(Cc5ccccc5Cl)nn4)S(=O)(=O)C3)CC2)cc1OC (centres undefined)	-3	x	x	-6	x
O=C(O)c1ccc(CSc2nc3ccccc3[nH]2)cc1	6	29*	-16	10	-3
CC(C)(C)c1ccc(-c2nnc3n2N=C(c2ccc(-c4ccccc4)cc2)CS3)cc1	7	x	x	3	x
O=c1ccn(C2CC(O)C(COC(c3ccccc3)(c3ccccc3)c3ccccc3)O2)c(=O)[nH]1 (centres undefined)	3	-9	-1	-11	x
O=C(NCc1ccccc1Cl)c1ccc(NC2=NC3CS(=O)(=O)CC3S2)cc1 (centres undefined)	4	27*	9	-3	0
CCOC(=O)C(C)(C)N(Cc1cccc(C)c1)S(=O)(=O)c1ccc(Cl)c([N+](=O)[O-])c1	-9	11	-7	3	x
SMILES	DDE Tn7 FP inh	ARFGAP1 inh	ASAP1 inh	DDE Tn6 FP inh	ARFGAP1 inh conf
CCOC(=O)CNC(=O)c1c(C)nn(C)c1Cl	-8	25*	6	8	3
CC#CCN(Cc1ccco1)C(=O)C1CCC(=O)N(CCc2cccc(F)c2)C1 (centres undefined)	4	28*	-2	-1	-3
Cc1ccc(Cc2c(C3CCCCC3)nc3c(C)cc(Br)cn23)cc1	2	7	2	-9	x
O=C(CSc1nnc(Nc2ccccc2)s1)NC1CCCC1	0	26*	16	-6	-4
CC(C)C(=O)Nc1cc2c3c(c1)CCC(=O)N3CCC2	-5	25*	-13	6	-9
CN1CCN(c2ccc(Cl)cc2NC(=O)/C=C/c2cccc(F)c2)CC1	3	31*	22	-13	19
Cc1cccc(-c2n[nH]nc2C2=CC(=O)CC(C)(C)C2)c1	4	42*	-2	0	-3
Cc1sc2nc(SCC(=O)N(CCO)CCO)nc(N)c2c1C	-2	28*	8	-5	-1
COc1ccc(NC(=O)Cn2nnc(-c3ccccc3NC(=O)c3ccco3)n2)cc1	-2	13	-1	-7	x
NC(Cc1ccc(C(F)(F)F)cc1)c1csc(NC(=O)Nc2ccccc2Cc2ccccc2)n1 (centres undefined)	-1	33*	-5	-13	11
COc1ccc(NC(=O)C[C@H]2C(=O)N(c3ccc(Br)cc3)C[C@@H]2C)cc1	1	-9	8	4	x
COc1ccc(N(C)C(=O)Nc2ccc3nsnc3c2)cc1	-6	-4	8	-2	x
CCc1cc2c(nc1CC)CCCN2S(=O)(=O)c1ccc(F)cc1	6	-7	-12	-2	x
O=C(O)C(=Cc1ccc([N+](=O)[O-])cc1)c1ccccc1	5	-16	-15	-2	x
C[C@H](CO)N1C[C@H](C)[C@H](CN(C)C(=O)C2CCCCC2)OCc2cnnn2CCCC1=O	-2	4	6	-4	x
COc1ccc(-n2nc(C)cc2Nc2ccccc2C(=O)O)cc1	4	25*	-6	3	0
CC1CCCC(C)N1C(=O)c1ccccc1 (centres undefined)	5	13	5	1	x
CC(=O)OCC(=O)[C@@]1(O)[C@H](C)C[C@H]2[C@@H]3CCC4=CC(=O)C=C[C@]4(C)[C@@]3(F)[C@@H](O)C[C@@]21C	8	-5	-4	0	x
Cc1ccccc1C(=O)NC1CCCCN(Cc2cccc(C(F)(F)F)c2)C1=O (centres undefined)	1	x	x	8	x
